Measurements taken from ChEMBL document CHEMBL4229344 (Eur J Med Chem, 2018).

Key:
[1] = molecular target: Phosphatidylinositol 4-kinase beta (Homo sapiens) (UniProt Q9UBF8); assay: Binding affinity to wild-type human full length PIK4CB (M1 to M828 residues) expressed in mammalian expression system assessed as residual binding level at 1 uM by Kinomescan method relative to control
How it was run: (§1)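 Single-concentration KINOMEscan (DiscoverX) binding screen at 1 μM against a panel of 468 purified kinases and mutants. The read-out is binding relative to control.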

[2] = molecular target: Serine/threonine-protein kinase 36 (Homo sapiens) (UniProt Q9NRP7); assay: Binding affinity to wild-type human partial length STK36 (M1 to T271 residues) expressed in bacterial expression system assessed as residual binding level at 1 uM by Kinomescan method relative to control
[3] = system: Phosphatidylinositol 4,5-bisphosphate 3-kinase catalytic subunit alpha isoform (Homo sapiens), P42336 [C420R]; assay: Binding affinity to human partial length PIK3CA C420R mutant (R108 to N1068 residues) expressed in mammalian expression system assessed as residual binding level at 1 uM by Kinomescan method relative to control
How it was run: (§2)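 Kinome-wide single-concentration binding screen (KINOMEscan) at 1 μM against a panel of 468 purified kinases and mutants. Read-out is relative binding of each kinase compared with control. Selectivity across the panel was summarised as an S(10) score.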

[4] = molecular target: Dual specificity protein kinase CLK1 (Homo sapiens) (UniProt P49759); assay: Binding affinity to wild-type human full length CLK1 (M1 to I484 residues) expressed in bacterial expression system assessed as residual binding level at 1 uM by Kinomescan method relative to control
How it was run: (§3)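 KINOMEscan competition binding against 468 purified kinases/mutants, test compound at 1 µM; residual binding relative to control.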

[5] = molecular target: Interleukin-1 receptor-associated kinase 4 (Homo sapiens) (UniProt Q9NWZ3); assay: Binding affinity to wild-type human partial length IRAK4 (M1 to S460 residues) expressed in mammalian expression system assessed as residual binding level at 1 uM by Kinomescan method relative to control
[6] = molecular target: Cyclin-dependent kinase 18 (Homo sapiens) (UniProt Q07002); assay: Binding affinity to wild-type human full length PCTK3 (M3 to F474 residues) expressed in bacterial expression system assessed as residual binding level at 1 uM by Kinomescan method relative to control; how it was run: as §1
[7] = molecular target: Bone morphogenetic protein receptor type-1B (Homo sapiens) (UniProt O00238); assay: Binding affinity to wild-type human partial length BMPR1B (D178 to L502 residues) expressed in mammalian expression system assessed as residual binding level at 1 uM by Kinomescan method relative to control; how it was run: as §1
Chain of Bone morphogenetic protein receptor type-1B (Homo sapiens) (O00238 whole entry, the tested form may be a part): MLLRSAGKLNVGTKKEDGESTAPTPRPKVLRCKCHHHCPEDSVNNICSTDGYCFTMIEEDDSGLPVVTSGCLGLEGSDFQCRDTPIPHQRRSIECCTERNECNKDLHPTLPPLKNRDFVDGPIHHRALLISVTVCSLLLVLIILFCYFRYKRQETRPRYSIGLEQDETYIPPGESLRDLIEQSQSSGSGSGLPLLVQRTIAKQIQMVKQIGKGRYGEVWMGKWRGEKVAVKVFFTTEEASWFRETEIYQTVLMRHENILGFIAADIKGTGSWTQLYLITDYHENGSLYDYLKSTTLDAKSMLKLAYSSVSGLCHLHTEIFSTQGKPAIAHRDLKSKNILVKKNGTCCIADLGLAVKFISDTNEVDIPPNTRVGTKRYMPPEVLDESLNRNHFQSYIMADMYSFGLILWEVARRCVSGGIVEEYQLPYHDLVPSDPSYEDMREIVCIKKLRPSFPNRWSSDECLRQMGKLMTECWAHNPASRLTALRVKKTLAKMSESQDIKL

[8] = molecular target: Dual specificity protein kinase CLK3 (Homo sapiens) (UniProt P49761); assay: Binding affinity to wild-type human full length CLK3 (M1 to R490 residues) expressed in bacterial expression system assessed as residual binding level at 1 uM by Kinomescan method relative to control; how it was run: as §3
[9] = molecular target: Phosphatidylinositol 5-phosphate 4-kinase type-2 beta (Homo sapiens) (UniProt P78356); assay: Binding affinity to wild-type human full length PIP5K2B (M1 to T416 residues) expressed in bacterial expression system assessed as residual binding level at 1 uM by Kinomescan method relative to control; how it was run: as §3
Chain of Phosphatidylinositol 5-phosphate 4-kinase type-2 beta (Homo sapiens) (P78356 whole entry, the tested form may be a part): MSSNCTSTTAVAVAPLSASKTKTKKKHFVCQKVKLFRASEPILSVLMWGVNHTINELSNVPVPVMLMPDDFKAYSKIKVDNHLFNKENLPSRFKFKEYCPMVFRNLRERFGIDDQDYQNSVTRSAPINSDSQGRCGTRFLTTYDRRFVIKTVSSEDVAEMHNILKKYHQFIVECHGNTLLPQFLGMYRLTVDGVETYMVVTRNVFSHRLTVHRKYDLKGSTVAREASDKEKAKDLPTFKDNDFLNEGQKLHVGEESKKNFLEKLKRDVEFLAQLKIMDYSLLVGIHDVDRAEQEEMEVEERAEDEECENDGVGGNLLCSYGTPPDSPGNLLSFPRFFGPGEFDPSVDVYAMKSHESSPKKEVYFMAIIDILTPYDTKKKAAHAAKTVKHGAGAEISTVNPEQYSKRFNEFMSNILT

[10] = molecular target: BDNF/NT-3 growth factors receptor (Homo sapiens) (UniProt Q16620); assay: Binding affinity to wild-type human partial length TRKB (Q547 to G838 residues) expressed in mammalian expression system assessed as residual binding level at 1 uM by Kinomescan method relative to control
[11] = molecular target: Protein kinase C epsilon type (Homo sapiens) (UniProt Q02156); assay: Binding affinity to wild-type human partial length PRKCE (A378 to P737 residues) expressed in mammalian expression system assessed as residual binding level at 1 uM by Kinomescan method relative to control
Chain of Protein kinase C epsilon type (Homo sapiens) (Q02156 whole entry, the tested form may be a part): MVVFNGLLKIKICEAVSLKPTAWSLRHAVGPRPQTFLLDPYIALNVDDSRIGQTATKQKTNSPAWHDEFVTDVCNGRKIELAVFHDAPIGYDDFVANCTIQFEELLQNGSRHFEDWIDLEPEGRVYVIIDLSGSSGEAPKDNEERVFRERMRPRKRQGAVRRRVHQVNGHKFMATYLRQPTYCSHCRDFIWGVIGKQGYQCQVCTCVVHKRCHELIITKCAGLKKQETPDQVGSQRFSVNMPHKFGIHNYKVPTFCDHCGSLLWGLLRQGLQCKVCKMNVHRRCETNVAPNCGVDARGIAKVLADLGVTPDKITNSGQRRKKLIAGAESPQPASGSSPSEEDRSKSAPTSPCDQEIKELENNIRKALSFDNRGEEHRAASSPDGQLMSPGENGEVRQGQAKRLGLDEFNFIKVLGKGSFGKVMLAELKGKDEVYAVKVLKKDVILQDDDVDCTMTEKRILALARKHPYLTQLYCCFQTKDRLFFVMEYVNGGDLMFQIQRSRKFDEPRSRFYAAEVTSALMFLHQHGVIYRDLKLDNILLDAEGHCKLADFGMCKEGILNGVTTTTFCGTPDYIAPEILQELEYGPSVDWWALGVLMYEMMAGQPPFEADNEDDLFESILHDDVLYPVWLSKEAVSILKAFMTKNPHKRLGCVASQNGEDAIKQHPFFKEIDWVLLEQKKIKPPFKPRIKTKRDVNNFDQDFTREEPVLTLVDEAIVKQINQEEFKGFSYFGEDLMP
How it was run: (§4)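 KINOMEscan competition binding against a panel of 468 purified kinases/mutants, compound tested at 1 μM; readout is relative binding activity versus control.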

[12] = system: Receptor-type tyrosine-protein kinase FLT3 (Homo sapiens), P36888 [UNDEFINED MUTATION]; assay: Binding affinity to human partial length FLT3 ITD mutant expressed in bacterial expression system assessed as residual binding level at 1 uM by Kinomescan method relative to control; how it was run: as §2
[13] = molecular target: Cyclin-dependent kinase-like 5 (Homo sapiens) (UniProt O76039); assay: Binding affinity to wild-type human partial length CDKL5 (M1 to S337 residues) expressed in mammalian expression system assessed as residual binding level at 1 uM by Kinomescan method relative to control
[14] = system: Leucine-rich repeat serine/threonine-protein kinase 2 (Homo sapiens), Q5S007 [G2019S]; assay: Binding affinity to human partial length LRRK2 G2019S mutant (H970 to E2527 residues) expressed in mammalian expression system assessed as residual binding level at 1 uM by Kinomescan method relative to control; how it was run: as §2
Chain of Leucine-rich repeat serine/threonine-protein kinase 2 (Homo sapiens), Q5S007 [G2019S] (Q5S007 whole entry G2019S, the tested form may be a part): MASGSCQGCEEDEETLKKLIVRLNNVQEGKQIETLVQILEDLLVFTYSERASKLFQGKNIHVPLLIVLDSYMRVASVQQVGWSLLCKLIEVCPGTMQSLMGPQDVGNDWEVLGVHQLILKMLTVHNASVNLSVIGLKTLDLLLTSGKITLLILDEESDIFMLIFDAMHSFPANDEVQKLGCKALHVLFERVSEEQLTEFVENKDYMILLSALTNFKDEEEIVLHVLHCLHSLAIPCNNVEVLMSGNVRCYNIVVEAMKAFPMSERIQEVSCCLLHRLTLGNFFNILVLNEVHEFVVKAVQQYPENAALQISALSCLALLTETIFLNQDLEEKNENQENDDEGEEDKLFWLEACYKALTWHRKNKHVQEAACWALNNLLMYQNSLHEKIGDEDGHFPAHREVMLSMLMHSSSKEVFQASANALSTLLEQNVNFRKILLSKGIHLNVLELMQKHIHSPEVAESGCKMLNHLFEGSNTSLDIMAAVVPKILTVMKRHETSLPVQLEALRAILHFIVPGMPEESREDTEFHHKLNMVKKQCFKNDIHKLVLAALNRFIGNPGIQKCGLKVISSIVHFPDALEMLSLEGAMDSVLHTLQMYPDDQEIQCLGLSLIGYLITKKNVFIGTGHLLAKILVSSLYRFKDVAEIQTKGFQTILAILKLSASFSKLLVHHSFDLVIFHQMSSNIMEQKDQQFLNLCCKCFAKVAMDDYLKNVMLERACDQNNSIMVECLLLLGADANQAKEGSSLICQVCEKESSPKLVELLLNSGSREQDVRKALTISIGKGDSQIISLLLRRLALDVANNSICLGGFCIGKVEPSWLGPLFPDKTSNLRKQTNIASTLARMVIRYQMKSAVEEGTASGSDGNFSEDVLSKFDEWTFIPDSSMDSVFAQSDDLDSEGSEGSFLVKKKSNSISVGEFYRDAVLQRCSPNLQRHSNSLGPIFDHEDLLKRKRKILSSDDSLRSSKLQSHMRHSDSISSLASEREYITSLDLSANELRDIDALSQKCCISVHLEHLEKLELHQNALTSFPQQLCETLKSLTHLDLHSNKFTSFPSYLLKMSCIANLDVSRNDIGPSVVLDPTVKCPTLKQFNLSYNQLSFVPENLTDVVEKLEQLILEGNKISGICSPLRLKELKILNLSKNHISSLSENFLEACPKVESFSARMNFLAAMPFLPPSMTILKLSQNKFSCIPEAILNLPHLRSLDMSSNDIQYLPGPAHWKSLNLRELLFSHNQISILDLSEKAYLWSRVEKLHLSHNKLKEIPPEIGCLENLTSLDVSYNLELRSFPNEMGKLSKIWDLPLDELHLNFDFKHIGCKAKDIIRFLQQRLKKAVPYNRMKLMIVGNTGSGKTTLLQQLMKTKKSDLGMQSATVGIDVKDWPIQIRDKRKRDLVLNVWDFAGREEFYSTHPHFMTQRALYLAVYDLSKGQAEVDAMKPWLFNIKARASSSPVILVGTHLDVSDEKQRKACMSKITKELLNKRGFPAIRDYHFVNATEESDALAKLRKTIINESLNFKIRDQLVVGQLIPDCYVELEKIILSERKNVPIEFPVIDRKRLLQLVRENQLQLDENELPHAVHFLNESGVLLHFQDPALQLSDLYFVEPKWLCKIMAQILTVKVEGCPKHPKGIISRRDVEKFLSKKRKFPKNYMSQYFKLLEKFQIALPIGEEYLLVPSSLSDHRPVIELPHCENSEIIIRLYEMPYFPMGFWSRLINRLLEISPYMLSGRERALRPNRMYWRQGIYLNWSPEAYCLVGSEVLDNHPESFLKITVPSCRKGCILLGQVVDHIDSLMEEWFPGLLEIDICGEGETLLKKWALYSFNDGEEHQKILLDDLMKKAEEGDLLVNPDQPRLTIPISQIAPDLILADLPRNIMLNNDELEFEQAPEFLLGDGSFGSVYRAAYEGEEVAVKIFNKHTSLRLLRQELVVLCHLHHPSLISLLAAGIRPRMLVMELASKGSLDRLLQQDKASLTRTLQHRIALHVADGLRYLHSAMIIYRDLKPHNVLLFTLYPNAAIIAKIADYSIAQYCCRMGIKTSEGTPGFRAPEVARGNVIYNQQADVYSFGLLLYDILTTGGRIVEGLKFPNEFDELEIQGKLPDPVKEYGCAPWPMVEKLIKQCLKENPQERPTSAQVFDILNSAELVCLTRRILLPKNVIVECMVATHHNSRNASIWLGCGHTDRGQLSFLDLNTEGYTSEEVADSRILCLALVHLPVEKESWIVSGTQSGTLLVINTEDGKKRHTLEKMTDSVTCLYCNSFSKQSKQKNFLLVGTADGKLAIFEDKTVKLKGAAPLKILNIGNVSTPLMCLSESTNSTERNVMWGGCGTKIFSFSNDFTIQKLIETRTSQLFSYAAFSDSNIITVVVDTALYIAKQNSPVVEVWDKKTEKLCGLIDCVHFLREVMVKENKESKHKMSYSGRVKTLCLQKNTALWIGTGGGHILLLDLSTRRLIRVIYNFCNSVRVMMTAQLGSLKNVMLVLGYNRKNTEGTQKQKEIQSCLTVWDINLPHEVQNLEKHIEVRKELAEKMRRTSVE

[15] = molecular target: Activin receptor type-2A (Homo sapiens) (UniProt P27037); assay: Binding affinity to wild-type human ACVR2A (V171 to T499 residues) expressed in bacterial expression system assessed as residual binding level at 1 uM by Kinomescan method relative to control
How it was run: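 Single-concentration (1 μM) competition-binding screen run by KINOMEscan against a panel of 468 purified kinases and mutants. The read-out is the relative binding activity of the test compound to each kinase.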

[16] = molecular target: cAMP-dependent protein kinase catalytic subunit beta (Homo sapiens) (UniProt P22694); assay: Binding affinity to wild-type human full length PKAC-beta (M1 to F351 residues) expressed in bacterial expression system assessed as residual binding level at 1 uM by Kinomescan method relative to control; how it was run: as §1
[17] = molecular target: Protein kinase C eta type (Homo sapiens) (UniProt P24723); assay: Binding affinity to wild-type human partial length PRKCH (S324 to P683 residues) expressed in bacterial expression system assessed as residual binding level at 1 uM by Kinomescan method relative to control
[18] = molecular target: Transient receptor potential cation channel subfamily M member 6 (Homo sapiens) (UniProt Q9BX84); assay: Binding affinity to wild-type human partial length TRPM6 (Q1723 to I1998 residues) expressed in mammalian expression system assessed as residual binding level at 1 uM by Kinomescan method relative to control
[19] = molecular target: Mast/stem cell growth factor receptor Kit (Homo sapiens, UniProt P10721); assay: Binding affinity to wild-type human partial length autoinhibited KIT (Y545 to D952 residues) expressed in mammalian expression system assessed as residual binding level at 1 uM by Kinomescan method relative to control
[20] = molecular target: Mitogen-activated protein kinase kinase kinase 7 (Homo sapiens) (UniProt O43318); assay: Binding affinity to wild-type human partial length TAK1 (M1 to Q303 residues) expressed in mammalian expression system assessed as residual binding level at 1 uM by Kinomescan method relative to control; how it was run: as §4
[21] = molecular target: Receptor-type tyrosine-protein kinase FLT3 (Homo sapiens) (UniProt P36888); assay: Binding affinity to wild-type human partial length FLT3 (V592 to Y969 residues) expressed in bacterial expression system assessed as residual binding level at 1 uM by Kinomescan method relative to control
[22] = molecular target: Cyclin-dependent kinase 8 (Homo sapiens) (UniProt P49336); assay: Binding affinity to wild-type human partial length CDK8 (M1 to T360 residues) expressed in bacterial expression system assessed as residual binding level at 1 uM by Kinomescan method relative to control

Chain of Phosphatidylinositol 4-kinase beta (Homo sapiens) (Q9UBF8 2-816 limits assumed): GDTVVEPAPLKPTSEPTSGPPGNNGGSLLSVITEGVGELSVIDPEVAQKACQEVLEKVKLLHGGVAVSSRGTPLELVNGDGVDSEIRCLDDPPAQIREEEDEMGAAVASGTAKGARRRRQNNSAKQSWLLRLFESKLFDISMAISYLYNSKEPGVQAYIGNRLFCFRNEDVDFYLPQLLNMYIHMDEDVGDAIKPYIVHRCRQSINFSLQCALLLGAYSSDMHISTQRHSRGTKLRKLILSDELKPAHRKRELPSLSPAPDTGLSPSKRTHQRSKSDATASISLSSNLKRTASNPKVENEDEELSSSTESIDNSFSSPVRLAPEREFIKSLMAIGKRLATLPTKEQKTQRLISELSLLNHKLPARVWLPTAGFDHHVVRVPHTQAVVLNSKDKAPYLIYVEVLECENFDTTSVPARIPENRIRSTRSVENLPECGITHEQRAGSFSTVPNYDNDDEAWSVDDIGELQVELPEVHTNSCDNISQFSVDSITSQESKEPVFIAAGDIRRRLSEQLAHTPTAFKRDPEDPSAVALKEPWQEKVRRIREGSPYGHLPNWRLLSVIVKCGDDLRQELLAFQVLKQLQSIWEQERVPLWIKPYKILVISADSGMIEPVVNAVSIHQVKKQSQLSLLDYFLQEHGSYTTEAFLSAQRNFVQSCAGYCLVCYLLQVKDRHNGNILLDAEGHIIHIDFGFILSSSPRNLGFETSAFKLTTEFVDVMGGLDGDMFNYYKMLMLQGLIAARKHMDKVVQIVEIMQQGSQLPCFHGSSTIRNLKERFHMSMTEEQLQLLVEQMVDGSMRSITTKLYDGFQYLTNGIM

Q: Which results are given for `Cc1ccc(NC(=O)c2ccc(CN(CCN(C)C)C(=O)c3cccnc3)cc2)cc1Nc1nccc(-c2cccnc2)n1`?
A: Activity [1]: 100%; Activity [2]: 97%; Activity [3]: 93%; Activity [4]: 87%; Activity [5]: 100%; Activity [6]: 95%; Activity [7]: 95%; Activity [8]: 94%; Activity [9]: 83%; Activity [10]: 100%; Activity [11]: 80%; Activity [12]: 81%; Activity [13]: 100%; Activity [14]: 59%; Activity [15]: 96%; Activity [16]: 77%; Activity [17]: 86%; Activity [18]: 100%; Activity [19]: 100%; Activity [20]: 92%; Activity [21]: 89%; Activity [22]: 90%
